ChEMBL document CHEMBL1240409, “Design, synthesis and evaluation of (E)-alpha-benzylthio chalcones as novel inhibitors of BCR-ABL kinase” (Bioorg Med Chem, 2010)

Columns and labels:
DU-145 = assay: Growth inhibition of human DU145 cells after 96 hrs by trypan blue exclusion assay; format: functional; conditions: DU-145, 96 h
K562 = assay: Growth inhibition of human K562 cells expressing p210Bcr/Abl after 96 hrs by trypan blue exclusion assay; format: functional, cell-based; conditions: K562, 96 h
Procedure, shortened: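 K562 cells were kept in RPMI with 10% FBS and penicillin–streptomycin at 37 °C under 5% CO2. Cells were seeded at 1 × 10^5 cells/mL with a range of compound concentrations, using DMSO as the negative control. After 96 h, viability was counted by Trypan blue exclusion and expressed as percent of DMSO control to derive GI50.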

Row | SMILES | GI50 (DU-145) | GI50 (K562)
1 | Nc1c(Br)cc(Br)cc1/C=C(/Sc1ccc(Br)cc1)C(=O)c1ccc(Br)cc1 | > 100 µM | > 100000 nM
2 | O=C(/C(=C\c1ccc([N+](=O)[O-])c(O)c1)SCc1ccc(Br)cc1)c1c(F)c(F)c(F)c(F)c1F | 10 µM | 1000 nM
3 | O=C(/C(=C\OCc1ccccc1)S(=O)(=O)c1ccccc1Cl)c1ccc(Cl)cc1 | 1 µM | 1000 nM
4 | O=C(/C(=C\c1ccc(Cl)cc1)Sc1ccc(Br)cc1)c1ccc(Br)cc1 | 1 µM | 1000 nM
5 | O=C(/C(=C\c1ccccc1OCc1ccccc1)Sc1ccccc1Cl)c1ccccc1Cl | 50 µM | 50000 nM
6 | Cc1ccc(S/C(=C/c2ccc(C)s2)C(=O)c2ccc(Br)cc2)cc1 | > 100 µM | 50000 nM
7 | O=C(/C(=C\c1c(O)cc(O)cc1O)SCc1ccc(Cl)cc1Cl)c1ccc(Cl)cc1 | 25 µM | > 100000 nM
8 | COc1cc(C(=O)/C(=C\c2ccc(O)c([N+](=O)[O-])c2)SCc2ccc(Br)cc2)cc(OC)c1OC | 1 µM | 1000 nM
9 | O=C(/C(=C\c1ccc(Br)c(O)c1)Sc1ccc(Br)cc1)c1ccc(Br)cc1 | 1 µM | 1000 nM
10 | Cc1ccc(S(=O)(=O)/C(=C/c2ccc(C)s2)C(=O)c2ccc(Br)cc2)cc1 | 25 µM | 50000 nM
11 | Cc1ccc(CS/C(=C/c2ccc(F)c([N+](=O)[O-])c2)C(=O)c2ccc(Cl)c([N+](=O)[O-])c2)cc1 | 1 µM | < 1000 nM
12 | Cc1ccc(S(=O)(=O)/C(=C/c2ccc(Oc3ccccc3)cc2)C(=O)c2ccc(Cl)cc2)cc1 | 1 µM | 1000 nM
13 | Cc1ccc(/C=C(\C(=O)c2ccc(Br)cc2)S(=O)(=O)Cc2ccc(F)cc2)s1 | 1 µM | 1000 nM
14 | O=C(/C(=C\c1c(O)cc(O)cc1O)SCc1ccc(Cl)c(Cl)c1)c1ccc(Cl)cc1 | 25 µM | 25000 nM
15 | O=C(/C(=C/c1ccc(Cl)cc1)Cc1c[nH]c2ccccc12)c1ccc(Cl)cc1Cl | 10 µM | 10000 nM
16 | O=C(/C(=C\c1cc(Br)c(O)c(Br)c1)S(=O)(=O)Cc1ccc(Br)cc1)c1ccc(Br)cc1 | 25 µM | 25000 nM
17 | N#Cc1ccc(C(=O)/C(=C\c2ccc(O)c([N+](=O)[O-])c2)SCc2ccc(Br)cc2)cc1 | 10 µM | 10000 nM
18 | Cc1ccc(C(=O)/C(=C\c2ccc(N(C)C)cc2)S(=O)(=O)c2ccc(Cl)cc2)cc1 | 50 µM | 50000 nM
19 | O=C(/C(=C\c1ccc(O)c([N+](=O)[O-])c1)Sc1ccccc1Br)c1ccc(Br)cc1 | 10 µM | 10000 nM
20 | Cc1ccc(S/C(=C/c2c[nH]c3ccc(Br)cc23)C(=O)c2ccc(Cl)cc2)cc1 | 1 µM | 1000 nM
21 | Cc1cc(C)cc(/C=C(\C(=O)c2ccc(Br)cc2)S(=O)(=O)Cc2ccc(F)cc2)c1 | 10 µM | 10000 nM
22 | COc1ccc(C(=O)C(=Cc2ccc(Br)cc2)S(=O)(=O)Cc2ccc(Br)cc2)cc1 | 1 µM | 1000 nM
23 | O=C(O)c1ccc(C(=O)/C(=C\c2ccc(Br)cc2)SCc2ccc(Br)cc2)cc1 | 1 µM | 1000 nM
24 | O=C(C(=Cc1ccc(Br)cc1)S(=O)(=O)Cc1ccc(I)cc1)c1ccc(Br)cc1 | > 50 µM | > 50000 nM
25 | Cc1ccc(CS/C(=C/c2ccccc2OCc2ccccc2)C(=O)c2ccc(Cl)cc2)cc1 | 1 µM | 1000 nM
26 | O=C(/C(=C\c1ccc([N+](=O)[O-])c(O)c1)SCc1ccc(Br)cc1)c1ccc([N+](=O)[O-])cc1 | 1 µM | 1000 nM
27 | O=C(/C(=C\c1c(O)cc(O)cc1O)Sc1ccccc1Br)c1ccc(Br)cc1 | > 100 µM | > 100000 nM
28 | O=C(/C(=C\c1ccc(O)c(C(=O)O)c1)SCc1ccc(Br)cc1)c1ccc(Br)cc1 | 10 µM | 25000 nM
29 | CCOc1cc(/C=C(\SCc2ccc(Cl)cc2Cl)C(=O)c2ccc(Cl)cc2)ccc1O | 10 µM | 1000 nM
30 | O=C(/C(=C\c1ccc(Br)c([N+](=O)[O-])c1)S(=O)(=O)c1ccc(Br)cc1)c1ccc(Br)cc1 | 10 µM | 10000 nM

Now from value to compound:

Row | GI50 (DU-145) | GI50 (K562) | SMILES
31 | 10 µM | 10000 nM | COc1ccc(OC)c(/C=C(/SCc2ccc(Cl)c(Cl)c2)C(=O)c2ccc(Cl)cc2)c1
32 | 50 µM | 25000 nM | O=C(/C(=C\c1ccc(O)cc1O)Sc1ccc(Br)cc1)c1ccc(Cl)cc1
33 | 10 µM | 10000 nM | COc1ccc(/C=C(/SCc2ccc(F)cc2)C(=O)c2ccc(Cl)cc2)c(OC)c1OC
34 | 4 µM | 4000 nM | COc1ccc(C(=O)/C(=C\c2ccc(Cl)cc2)S(=O)(=O)c2ccc(Cl)cc2)cc1
35 | 2.5 µM | 1000 nM | Cc1ccc(S(=O)(=O)/C(=C/c2ccccc2F)C(=O)c2ccc(Cl)cc2)cc1
36 | 1 µM | 1000 nM | O=C(/C(=C\c1ccc(F)cc1F)Sc1ccc(Br)cc1)c1ccc(Br)cc1
37 | 1 µM | 1000 nM | O=C(/C(=C\c1ccccc1OCc1ccccc1)SCc1ccc(F)cc1)c1ccc(Cl)cc1
38 | 1 µM | 1000 nM | O=C(/C(=C\c1ccc(O)cc1)SCc1ccc(Cl)c(Cl)c1)c1ccc(Cl)cc1
39 | 50 µM | 50000 nM | CN(C)c1ccc(/C=C(/SCc2ccc(Cl)c(Cl)c2)C(=O)c2ccc(Cl)cc2)cc1
40 | 1 µM | 1000 nM | Cc1ccc(CS/C(=C/c2cc([N+](=O)[O-])ccc2F)C(=O)c2ccc(Cl)cc2)cc1
41 | 1 µM | 1000 nM | Cc1ccc(/C=C(\C(=O)c2ccc(Cl)cc2)S(=O)(=O)Cc2ccc(Cl)cc2)s1
42 | 50 µM | 1000 nM | CCOc1ccc(/C=C(/SCc2ccc(F)cc2)C(=O)c2ccc(Br)cc2)cc1OC
43 | 10 µM | 10000 nM | Cc1ccc(CS/C(=C/c2ccccc2Br)C(=O)c2ccc(Cl)cc2)cc1
44 | 1 µM | 1000 nM | COc1ccc(S/C(=C/c2ccc(Cl)cc2Cl)C(=O)c2ccc(Br)cc2)cc1
45 | 1 µM | 1000 nM | O=C(/C(=C\c1c[nH]c2ccccc12)SCc1ccc(F)cc1)c1ccc(Cl)cc1
46 | 10 µM | 1000 nM | O=C(C(=Cc1ccc(Br)cc1)SCc1ccccc1Cl)c1ccc(Cl)cc1
47 | 10 µM | 50000 nM | Cc1ccsc1/C=C(/SCc1ccc(Cl)cc1Cl)C(=O)c1ccc(Cl)cc1
48 | 10 µM | 1000 nM | O=C(/C(=C\c1ccc(Cl)cc1Cl)S(=O)(=O)c1ccc(Br)cc1)c1ccc(Br)cc1
49 | 50 µM | 50000 nM | O=C(/C(=C\c1ccc(F)cc1C(F)(F)F)[S+]([O-])Cc1ccc(Cl)cc1)c1ccc(Cl)cc1 (stereo not given)
50 | 1 µM | 1000 nM | Cc1ccc(CS(=O)(=O)/C(=C/c2cc(C)ccc2C)C(=O)c2ccc(Cl)cc2)cc1
51 | 30 µM | 1000 nM | O=C(/C(=C\c1ccc(Cl)cc1)SCc1ccc(Cl)cc1)c1ccccc1Cl
52 | 1 µM | 1000 nM | COc1ccccc1/C=C(\C(=O)c1ccc(Cl)cc1)S(=O)(=O)Cc1ccc(Cl)c(Cl)c1
53 | > 100 µM | 50000 nM | O=C(O)c1ccc(C(=O)/C(=C\c2ccc(O)c([N+](=O)[O-])c2)SCc2ccc(F)cc2)cc1
54 | 10 µM | 10000 nM | Cc1ccc(CS/C(=C/c2sccc2C)C(=O)c2ccc(Cl)cc2)cc1
55 | 1 µM | 1000 nM | Cc1ccc(S(=O)(=O)/C(=C/c2cc(C)ccc2C)C(=O)c2ccc(Cl)cc2)cc1
